Measured values of several laboratories.
Each line is one published result; the experiments were not run side by side.
Target: Non-receptor tyrosine-protein kinase TNK1 (TNK1, Homo sapiens, UniProt Q13470)
Residues used in one study (Q13470 1-666): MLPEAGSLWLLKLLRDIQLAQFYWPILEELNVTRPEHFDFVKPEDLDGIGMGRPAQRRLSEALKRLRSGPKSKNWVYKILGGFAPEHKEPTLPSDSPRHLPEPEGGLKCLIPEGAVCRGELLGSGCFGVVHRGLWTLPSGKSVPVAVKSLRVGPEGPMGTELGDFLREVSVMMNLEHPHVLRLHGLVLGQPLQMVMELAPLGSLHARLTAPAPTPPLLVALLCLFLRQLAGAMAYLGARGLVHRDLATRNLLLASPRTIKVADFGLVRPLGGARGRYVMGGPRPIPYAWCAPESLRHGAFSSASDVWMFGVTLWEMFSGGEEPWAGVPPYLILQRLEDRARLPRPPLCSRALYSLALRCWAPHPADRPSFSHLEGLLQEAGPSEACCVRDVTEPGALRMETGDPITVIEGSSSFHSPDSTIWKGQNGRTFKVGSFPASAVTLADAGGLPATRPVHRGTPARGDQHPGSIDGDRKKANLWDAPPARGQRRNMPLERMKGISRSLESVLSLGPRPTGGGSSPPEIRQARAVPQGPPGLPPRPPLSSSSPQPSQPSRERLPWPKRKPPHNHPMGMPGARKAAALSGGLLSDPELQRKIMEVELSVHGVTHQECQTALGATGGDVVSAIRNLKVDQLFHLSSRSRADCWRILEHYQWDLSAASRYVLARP

CC/C(=N\NC(=O)NCc1cccc(O)c1)c1ccc(O)c(C)c1O — inhibition (enzyme activity; inhibitor; 0.1 µM): -1.1%
Cc1sc(C(=O)NC2COC2)cc1-n1cc(NC(=O)Nc2c(F)cccc2Cl)cn1 — remaining activity (enzyme activity; inhibitor; 10 µM): 105%
CC(C)(C)c1nc2c(s1)c1nc(N)ncc1c1ccc(NS(=O)(=O)c3c(F)cccc3F)c(F)c12 — remaining activity (enzyme activity; inhibitor; radiometric; 1 µM): 82%
Nc1ncnc2occ(-c3ccc(NC(=O)Nc4cc(C(F)(F)F)ccc4F)cc3)c12 — remaining signal (cell-free assay; inhibitor; 20 µM): 6.8%
c1nc2c(Nc3ccc4c(c3)OCCO4)nc(Nc3ccc4c(c3)OCCO4)nc2[nH]1 — activity vs control (enzyme activity; inhibitor; 10 µM): 14%
O=C(Nc1cnn(-c2csc(C(=O)NC3COC3)c2)c1)Nc1ccccc1Cl — remaining activity (enzyme activity; inhibitor; 5 µM): 100%
CCOC(=O)c1cc2cc(-c3cc(C(=O)NCc4ccc(C(=O)O)cc4)nn3C)ccc2[nH]1 — remaining binding (cell-free assay; competition with immobilised ligand; 0.1 µM): 88%
CC(C)(O)[C@H]1CC[C@H](Nc2ccc3ncc(-c4cccc(C(F)(F)F)c4)n3n2)CC1 — remaining activity (enzyme activity; inhibitor; 1 µM): 52.4%
CC(=O)N1CCC(c2ccc(C(=O)NC(=N)N)cc2C(F)(F)F)CC1 — remaining binding (cell-free assay; competition with immobilised ligand; 1 µM): 89%
Cc1ccc(C(=O)Nc2ccc(CN3CCN(C)CC3)c(C(F)(F)F)c2)cc1C#Cc1cnc2cccnn12 — remaining activity (enzyme activity; inhibitor; 23.5 nM): 13%
